Data set [1] is described as follows: melting temperature; fluorescence melt of hairpins on a sequencing array, two-state fit, raised by 9.35 °C to match UV melts. The note with it: sodium 0.088 M. An outline of the steps:
(§1)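 Cy3 fluorescence of library hairpins on a sequenced MiSeq flow cell, with annealed Cy3 and quencher oligos, was imaged in 50 mM Na-HEPES pH 8.0, 25 mM NaCl in 2.5 °C steps up to 60 °C. Signals were normalised to pre-quench Cy3 and to control variants. Melting temperature and folding enthalpy came from bootstrapped two-state fits, inverse-variance combined over four replicates. Fitted temperatures were raised by 9.35 °C to match UV melts.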

A short description of data set [2]: folding enthalpy; higher = less favourable; fluorescence melt of hairpins on a sequencing array, two-state fit. The note with it: sodium 0.088 M. An outline of the steps: as §1

GGCTACGAAAGTAGTGCC ((((((....)))..))): in data set [1], the Tm is 46.7 °C. In data set [2], the folding enthalpy was -16.6 kcal/mol.

As to GGCTACGGAAACGTAGTC (.(((((....))))).), in data set [1], the Tm turned out to be 53.6 °C. In addition, the folding enthalpy in data set [2] is -28.9 kcal/mol.

For GGCTACTCGAAAGAGGCC (((..(((....)))))), the Tm in data set [1] turned out to be 45.7 °C. Also, the folding enthalpy in data set [2] is -30 kcal/mol.

For GGCTAGCGAAAGCTCGCC (((.(((....))).))), in data set [1], the Tm amounted to 58.8 °C. For the same sequence, the folding enthalpy in data set [2] is -36.3 kcal/mol.

For GGCTAGGGAAACCTAACC ((.((((....)))).)), the Tm in data set [1] was found to be 35.2 °C. Also, the folding enthalpy in data set [2] was -30.3 kcal/mol.

Consider GGCTAGGGAAACCTAGTC (.(((((....))))).), for which, in data set [1], the Tm is 48.8 °C. For the same sequence, the folding enthalpy in data set [2] is -41.7 kcal/mol.

In the case of GGCTATCGAAAGATGGCC (((.(((....))).))), the Tm in data set [1] amounted to 59.8 °C. Also, in data set [2], the folding enthalpy is -52.3 kcal/mol.

In the case of GGCTATGGAAACATAACC ((.((((....)))).)), the Tm in data set [1] stood at 34.4 °C. Moreover, the folding enthalpy in data set [2] was -25.7 kcal/mol.

GGCTATGGAAACATAGTC (.(((((....))))).): in data set [1], the Tm was 46.5 °C. The folding enthalpy in data set [2] is -34.7 kcal/mol.

Turning to GGCTCACCGAAAGGTGCC (((..(((....)))))), in data set [1], the Tm is 39.6 °C. In data set [2], the folding enthalpy is -10.9 kcal/mol.

Consider GGCTCACGAAAGTGCGCC (((.(((....))).))), for which, in data set [1], the Tm was determined as 58.4 °C. In data set [2], the folding enthalpy was -50.9 kcal/mol.

Take GGCTCAGGAAACTGAACC ((.((((....)))).)): in data set [1], the Tm stood at 41.8 °C. The folding enthalpy in data set [2] was -32.3 kcal/mol.

Consider GGCTCAGGAAACTGAGTC (.(((((....))))).), for which the Tm in data set [1] was 52.6 °C. Also, the folding enthalpy in data set [2] was -40.2 kcal/mol.

As to GGCTCCGAAAGGACAGCC ((((((....)))..))), in data set [1], the Tm turned out to be 50.6 °C. For the same sequence, the folding enthalpy in data set [2] was -23.1 kcal/mol.

Regarding GGCTCCGAAAGGACTGCC ((((((....)))..))), the Tm in data set [1] was found to be 47.6 °C. The folding enthalpy in data set [2] is -19.1 kcal/mol.

For the sequence GGCTCCGAAAGGAGTGCC ((((((....)))..))), the Tm in data set [1] is 50 °C. In addition, in data set [2], the folding enthalpy is -14.5 kcal/mol.

Consider GGCTCCGGAAACGAAGCC ((((.((....)).)))), for which the Tm in data set [1] stood at 50.7 °C. The folding enthalpy in data set [2] was -40.4 kcal/mol.

GGCTCCGGAAACGGGGCC (((.(((....))).))): the Tm in data set [1] was determined as 67.5 °C. Besides, the folding enthalpy in data set [2] is -50.7 kcal/mol.

Consider GGCTCTCGAAAGAGGGCC (((.(((....))).))), for which, in data set [1], the Tm amounted to 64.7 °C. The folding enthalpy in data set [2] is -39.3 kcal/mol.

In the case of GGCTCTGCGAAAGCAGCC (((..(((....)))))), in data set [1], the Tm came to 40.6 °C. The folding enthalpy in data set [2] was -9.66 kcal/mol.

With GGCTCTGGAAACAGAACC ((.((((....)))).)), in data set [1], the Tm was determined as 42.3 °C. For the same sequence, the folding enthalpy in data set [2] was -35.1 kcal/mol.

With GGCTCTGGAAACAGAGTC (.(((((....))))).), the Tm in data set [1] was found to be 52.8 °C. For the same sequence, the folding enthalpy in data set [2] was -35.7 kcal/mol.

On to GGCTCTTCGAAAGAAGCC (((..(((....)))))), for which the Tm in data set [1] was 37.6 °C. Further, the folding enthalpy in data set [2] was -16.3 kcal/mol.

For the sequence GGCTGAGAAATCAGCC ((((((....)))))), the Tm in data set [1] is 65.7 °C. Moreover, the folding enthalpy in data set [2] was -34.3 kcal/mol.

With GGCTGCCGAAAGGCCGCC (((.(((....))).))), in data set [1], the Tm amounted to 65 °C. For the same sequence, the folding enthalpy in data set [2] was -18.5 kcal/mol.

Take GGCTGCGAAAGCAAGGCC ((((((....)))..))): in data set [1], the Tm was found to be 55.8 °C. In data set [2], the folding enthalpy is -18.5 kcal/mol.

As to GGCTGCGGAAACGCAACC ((.((((....)))).)), the Tm in data set [1] turned out to be 54.7 °C. In addition, the folding enthalpy in data set [2] is -22.3 kcal/mol.

Take GGCTGCGGAAACGCGGTC (.(.(((....))).).): the Tm in data set [1] was 53.1 °C. Moreover, the folding enthalpy in data set [2] is -28.7 kcal/mol.

GGCTGCGGAAACGTGGCC (((..((....))..))): the Tm in data set [1] came to 56.5 °C. Moreover, the folding enthalpy in data set [2] was -45.6 kcal/mol.

With GGCTGGGGAAACCTAGCC ((((.((....)).)))), the Tm in data set [1] was 56.2 °C. The folding enthalpy in data set [2] is -42.8 kcal/mol.

GGCTGGTCGAAAGACGCC (((..(((....)))))): the Tm in data set [1] was determined as 52.1 °C. In data set [2], the folding enthalpy was -27 kcal/mol.

For GGCTGTGGAAACATAGCC ((((.((....)).)))), the Tm in data set [1] was 53.5 °C. Besides, in data set [2], the folding enthalpy was -43.4 kcal/mol.

As for GGCTGTGGAAACATGGCC (((..((....))..))), the Tm in data set [1] turned out to be 49.5 °C. The folding enthalpy in data set [2] was -32.6 kcal/mol.

Take GGCTGTGGAAACGTAGCC ((((..(....)..)))): in data set [1], the Tm amounted to 48.9 °C. In addition, the folding enthalpy in data set [2] is -29.9 kcal/mol.

As for GGCTTAACGAAAGTTGCC (((..(((....)))))), in data set [1], the Tm is 45.5 °C. Further, in data set [2], the folding enthalpy was -21.8 kcal/mol.

GGCTTAGAAATAAGCC ((((((....)))))): the Tm in data set [1] was 55.4 °C. In data set [2], the folding enthalpy is -33.4 kcal/mol.

Consider GGCTTCCCGAAAGGGGCC (((..(((....)))))), for which the Tm in data set [1] amounted to 48.2 °C. In addition, the folding enthalpy in data set [2] was -17.7 kcal/mol.

Source of the values: the array DNA melting data of Ke et al. (doi:10.1101/2024.01.08.574731).
